RGS4 inh – human RGS4 inhibition; HEK293 M3R/RGS4 inducible, Fluo-4 calcium flux; stronger effect = higher value; triggered by carbachol at its EC20; B-score at 10 µM; actives 0.45% (n = 310,000); AID 463165;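 active means B-score, a plate-corrected calcium signal, over three deviations above library mean, with baseline fluorescence within five deviations of library mean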;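 further: RGS4 expression induced by doxycycline in cells with stable M3 receptor; B-score is computed from the integrated fluorescence ratio over baseline after carbachol; higher B-score means a larger calcium signal and so more RGS4 inhibition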
MrgX1 antag – antagonists of human MrgX1 receptor. MRGX1-HEK293 calcium flux, Fluo-4, BAM8-22 antagonism; stronger effect = lower value. actives 1.3% (n = 310,000). AID 588676. B-score at 10 µM. Q96LB2;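 active means calcium-response B-score plate-corrected more than 3 library SD below zero, starting fluorescence within 5 deviations, no agonist response on first addition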;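 further: peak minus trough fluorescence over baseline after final BAM8-22 challenge near maximal dose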
MrgX1 ag – activates human MrgX1 receptor signaling; Q96LB2; MrgX1-HEK293 cells, Fluo-4 calcium fluorescence, agonist mode; stronger effect = higher value; B-score at 10 µM; actives 0.44% (n = 310,000); AID 588627;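 active means calcium response B-score plate-corrected fluorescence ratio at least 3 library SD, with starting fluorescence B-score inside 5 SD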
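times = overnight plating, then 30 min 37 °C plus 30 min room-temperature dye loading | assay system = stable human MrgX1 HEK293 cell line | input = fifteen thousand cells per well | signal = kinetic calcium dye fluorescence, Fluo-4 NW | dosing = compound delivered in addition one of three | read-out = B-scored fluorescence response ratio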
MrgX1 PAM – allosterically activates human MrgX1 receptor signaling. Q96LB2. MrgX1-HEK293, Fluo-4 calcium flux, FDSS; stronger effect = higher value. B-score at 10 µM. actives 0.63% (n = 310,000). AID 588675;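 active means plate-corrected calcium response at least 3 library SD above typical, normal starting fluorescence, not activating the receptor alone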;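 further: compound read alongside a low EC10 to EC30 dose of BAM8-22 agonist; peak minus trough fluorescence over baseline measured at the second addition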
Kir21 block – Kir2.1 (mouse) channel inhibition; P35561; HEK293-Kir2.1, FluxOR thallium flux fluorescence; stronger effect = lower value; B-score at 10 µM; actives 0.85% (n = 310,000);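 active means fluorescence ratio B-score at or below minus 3 SD of library scores, with starting-brightness B-score within 2 SD, cut at about -4.2 in these data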;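 further: channel flux triggered by added potassium and thallium sulfate stimulus; B-score of peak minus minimum fluorescence over baseline after thallium stimulus; more negative B-score means stronger Kir2.1 block with less thallium influx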
Target sequence (P35561 whole entry, looked up): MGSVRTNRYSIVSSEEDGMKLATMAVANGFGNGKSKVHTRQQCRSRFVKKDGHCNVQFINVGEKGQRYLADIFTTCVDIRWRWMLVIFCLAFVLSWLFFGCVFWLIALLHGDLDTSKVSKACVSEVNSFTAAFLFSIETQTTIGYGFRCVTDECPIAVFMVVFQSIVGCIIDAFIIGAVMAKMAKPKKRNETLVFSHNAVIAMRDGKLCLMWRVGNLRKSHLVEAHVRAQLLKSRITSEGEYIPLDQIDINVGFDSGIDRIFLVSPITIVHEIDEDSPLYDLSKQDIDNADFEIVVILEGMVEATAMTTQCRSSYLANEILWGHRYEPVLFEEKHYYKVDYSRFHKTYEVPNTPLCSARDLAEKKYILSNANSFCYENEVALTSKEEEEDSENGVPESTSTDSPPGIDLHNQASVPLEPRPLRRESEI
RGS4 pot – RGS4 potentiation or activation. B-score at 10 µM. HEK293 M3R/inducible RGS4, carbachol calcium flux Fluo4; stronger effect = lower value. actives 0.92% (n = 310,000);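 active means B-score of the integrated calcium signal more than 4 SD below the library mean, with starting fluorescence not abnormally high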;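 further: negative B-score means reduced calcium response which marks RGS4 activation or potentiation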
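Material: M3R-expressing HEK293 line, RGS4 induced by doxycycline | Schedule: Overnight RGS4 induction, 30 min dye load 37 °C, 20 min compound RT | Measured by: Fluo4 fluorescence kinetic imaging of calcium | Read-out: Integrated calcium ratio converted to B score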
RGS4 act valid – confirmation of RGS4 activators. shares compounds with RGS4 pot. HEK293 M3R/RGS4 inducible, carbachol calcium flux Fluo4. inhibition, % at 10 µM. actives 89% (n = 1,100);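 active means inhibition above 3 SD of the buffer control wells, cut at about 41% in these data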;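 further: signal is the integrated peak-minus-minimum Fluo4 fluorescence over baseline ratio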
RGS4 act ctr – activity in cells without induced RGS4 expression; shares compounds with RGS4 pot; inhibition, % at 10 µM; actives 82% (n = 1,100); HEK293 M3R non-induced RGS4, Fluo4 calcium flux; after carbachol challenge at its EC90;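 active means inhibition exceeding 3 SD of buffer-only control wells, cut at about 26% in these data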;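 further: percent drop in integrated peak-minus-baseline over baseline Fluo4 ratio after carbachol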
Each line names hits and unclear results; the compound was inactive in the other large screens (follow-up assays come after a bar, where shown). A selection: hits, their analogues and other compounds. The true share with any hit is near 4.1%.

COCCN(C(=O)Nc1ccccc1OC)c1nc2ccccc2s1	RGS4 pot -7.73 | RGS4 act valid 92.0 | RGS4 act ctr 91.3
CC(C)CC(c1nnnn1Cc1cccs1)N1CCN(c2nc3ccccc3s2)CC1 (stereo unspecified)	RGS4 pot -11.5 | RGS4 act valid 92.5 | RGS4 act ctr 70.8
Clc1ccc(OCCCN2CCc3ccccc3C2)c(Br)c1	none
COc1ccc(C(=O)c2cnc3ccccc3c2-c2ccccc2)cc1	RGS4 pot -8.56 | RGS4 act valid 85.5 | RGS4 act ctr 66.3
O=C(O)CSc1nnc(CSc2nc3ccccc3s2)n1-c1ccccc1	none
CN(C)c1ccc(NC(=O)c2ccc(N3CCOCC3)nc2)cc1	none
OC(CN1CCCCC1)CN(c1ccccc1)c1ccccc1 (stereo unspecified)	RGS4 pot -9.81 | RGS4 act valid 89.5 | RGS4 act ctr 58.3
Cc1cc(C)cc(N2C(N)=NC(N)=NC2c2cccc(Cl)c2)c1 (stereo unspecified)	none
CC1(C)CC2CC(C)(CN2Cc2cccc([N+](=O)[O-])c2)C1 (stereo unspecified)	none
Cc1nc(N/N=C/c2ccccn2)sc1C	none (no result: RGS4 inh, Kir21 block, RGS4 pot)
Cc1ccc(-n2nc(C)cc2Nc2ncc(Cl)cc2Cl)cc1	RGS4 pot -8.65 | RGS4 act valid 92.0 | RGS4 act ctr 73.8
CN1CCN(Cc2cccc(Oc3ccc(Cl)cc3)c2)CC1	RGS4 pot -11.6 | RGS4 act valid 90.5 | RGS4 act ctr 37.8
CN(C)C(=O)CSc1nc2ccccc2n1Cc1ccccc1	none
Cc1c(C(=O)N(C)C2CCCCC2)sc2ncnc(N3CCN(c4ccccc4)CC3)c12	RGS4 pot -9.65 | RGS4 act valid inactive | RGS4 act ctr 28.3
CN(C)S(=O)(=O)c1cccc(C(=O)Nc2ccc(S(=O)(=O)N3CCCC3)cc2)c1	RGS4 pot -7.9 | RGS4 act valid 70 | RGS4 act ctr 84
Cc1cc(C)n(-c2ccc(C(=O)Nc3ccc(C)c(S(=O)(=O)N4CCOCC4)c3)cc2)n1	RGS4 pot -8.11 | RGS4 act valid 89.0 | RGS4 act ctr 57.3
CC(Cc1cccs1)NC(=S)Nc1ccc(Cl)cc1 (stereo unspecified)	Kir21 block -4.21, RGS4 pot -8.03 | RGS4 act valid 48.5 | RGS4 act ctr 83.8
COc1ccc(NC(=O)CSc2ncnc3c2cnn3CCc2ccccc2)cc1	none
COc1ccccc1NS(=O)(=O)c1cc(C(=O)NCc2ccncc2)ccc1C	none
CCCCNC(=O)COc1ccccc1[N+](=O)[O-]	none
Cc1ccc(Nc2nc(N)nc(CN3CCC(C)CC3)n2)c(C)c1	none
CCN(CC)c1ccc(/C=C2/C(=O)c3ccc(C(=O)O)cc3C2=O)cc1	none (no result: RGS4 inh, Kir21 block, RGS4 pot)
Cc1onc(-c2c(Cl)cccc2Cl)c1C(=O)c1ccc(F)cc1	none
O=C(CSc1ccc(-c2ccccc2)nn1)N1CCCCC1	none
COc1cc(NC(=O)c2cc3ccccc3cc2OC)ccc1NC(=O)c1cccs1	RGS4 pot -9.13 | RGS4 act valid 75.5 | RGS4 act ctr inactive
Cc1nc2nc(SCC(=O)NCCCN3CCCC3)nn2c(C)c1Cc1ccccc1Cl	RGS4 pot -8.25 | RGS4 act valid 77.5 | RGS4 act ctr 42.3
O=c1c2c(nc3n1CCCCC3)-c1ccccc1CC21CCCC1	RGS4 pot -11 | RGS4 act valid 93 | RGS4 act ctr 94
CC(C)CO/C(=N/S(=O)(=O)c1ccccc1)c1ccccc1	none
CCCCCCCCOC(=O)C1=C(C)Nc2nnnn2C1c1cccs1 (stereo unspecified)	RGS4 pot -11 | RGS4 act valid 90 | RGS4 act ctr 75
